# Measurements gathered from unrelated publications.
# Compare with care: the assays were run in different laboratories. pIC50: −log10 of the molar value.
# Observed: parasite growth
# Setting: promastigote
Structure (SMILES),organism,assay,setting,measurement,result
Oc1ccc(/C=C/c2cc(O)cc(O)c2)cc1,Leishmania amazonensis,MTT,72 h,pIC50,4.01
COc1ccc(Sc2ccccc2)c(OC)c1OC,Leishmania braziliensis,MTT,24 h,pIC50,4.84
C[C@@H]1[C@H](O)[C@@H](C)/C=C/C=C/C=C/C=C/C=C/C=C/C=C/[C@H](O[C@@H]2O[C@H](C)[C@@H](O)[C@H](N)[C@@H]2O)C[C@@H]2O[C@](O)(C[C@@H](O)C[C@@H](O)[C@H](O)CC[C@@H](O)C[C@@H](O)CC(=O)O[C@H]1C)C[C@H](O)[C@H]2C(=O)O,Leishmania amazonensis,,72 h,IC50,0.06 mg/L
COc1ccc([S+]([O-])c2ccc(C)cc2)c(OC)c1OC (stereo not drawn),Leishmania braziliensis,MTT,24 h,pIC50,4.17
COc1cc(O)c(CC=C(C)C)c(O)c1C(=O)/C=C/c1ccc(O)cc1,Leishmania amazonensis,MTT,72 h,pIC50,4.33
C=C1C[C@@]23CC[C@H]4[C@@](C)(CCC[C@@]4(C)C(=O)O)[C@@H]2CC[C@@H]1C3,Leishmania amazonensis,,72 h,IC50,28 mg/L
CC(C)(C)CC(C)(C)Nc1c(-c2cccs2)nc2ncccn12,Leishmania amazonensis,MTT,72 h,pIC50,< 4.00
C[C@@H]1[C@H](O)[C@@H](C)/C=C/C=C/C=C/C=C/C=C/C=C/C=C/[C@H](O[C@@H]2O[C@H](C)[C@@H](O)[C@H](N)[C@@H]2O)C[C@@H]2O[C@](O)(C[C@@H](O)C[C@@H](O)[C@H](O)CC[C@@H](O)C[C@@H](O)CC(=O)O[C@H]1C)C[C@H](O)[C@H]2C(=O)O,Leishmania braziliensis,MTT,24 h,pIC50,4.66
CC(C)(C)CC(C)(C)Nc1c(-c2cccc([N+](=O)[O-])c2)nc2ncccn12,Leishmania amazonensis,MTT,72 h,pIC50,< 4.00
COc1ccc(S(=O)(=O)c2ccc(OC)c(OC)c2OC)cc1,Leishmania braziliensis,MTT,24 h,pIC50,4.49
CCCCCCCCc1nc2ncccn2c1NC(C)(C)CC(C)(C)C,Leishmania amazonensis,MTT,72 h,pIC50,4.39
C=C1CC[C@@H]2[C@](C)(CCC[C@@]2(C)C(=O)O)[C@H]1CC[C@H](C)CC(=O)O,Leishmania amazonensis,,72 h,IC50,70 mg/L
